Assay outcomes as filed in PubChem.
This is a sample that favours compounds with a hit; in the whole collection about 2.2% have one here.
GRK2 aptamer HTS – human GRK2 inhibition via aptamer displacement | P25098 | bead flow cytometry, FAM-aptamer displacement from GRK2 | inhibition of aptamer binding, % at 10 µM | 330,000 compounds, 0.59% hits | AID 488847;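 active = inhibition of aptamer binding above 40%, roughly 3 SD of noise, on plates passing a quality check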;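 note: median bead fluorescence of bound FAM aptamer so fluorescent compounds give negative values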
SUMO1-SIM PPI – alters human SUMO1 binding to SIM partners | SUMO1 binding to a labelled peptide, TR-FRET, 1 h | inhibition, % at 20 µM | 360,000 compounds, 0.33% hits | AID 602429; in the data active = inhibition above about 37%
Target sequence (P63165 whole entry, looked up): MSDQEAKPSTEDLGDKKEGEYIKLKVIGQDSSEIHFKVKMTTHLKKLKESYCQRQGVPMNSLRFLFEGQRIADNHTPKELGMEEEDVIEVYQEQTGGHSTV
DNMT1 inh – DNMT1 (human) enzyme inhibition; inhibition (reported as % activation of signal), % at 10 µM; P26358; 360,000 compounds, 0.83% hits; DNMT1 molecular beacon, Hinp1I cleavage, fluorescence; in the data active = inhibition above about 50%
STEP block – STEP (human) phosphatase inhibition; 360,000 compounds, 0.25% hits; inhibition, % at 20 µM; AID 588621; recombinant STEP, OMFP fluorogenic substrate, fluorescence; P54829;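 active = inhibition at 20 µM, scaled per plate between control wells, above about 37%, limit read from the data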;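 note: 0% = DMSO with enzyme and substrate and 100% = substrate only without enzyme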
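Assay system: isolated STEP enzyme. Buffer or medium: pH 6.0 Bis-Tris with DTT and Tween 20. Also added: fluorogenic phosphatase substrate OMFP at 25 µM final. Dosing: 20 µM, 1% DMSO. Timing: 20 min reaction, room temperature, in the dark. Measured by: fluorescence intensity, excitation 480 nm, emission 540 nm. Evaluation: normalized % inhibition.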
Scp1 inh – inhibitors of human Scp-1 phosphatase. inhibition, % at 20 µM. Recombinant Scp1, phosphopeptide, malachite green phosphate absorbance. AID 493091. 340,000 compounds, 0.88% hits. Q9GZU7;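 active = inhibition above about 50% at 20 µM, limit read from the data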;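 note: plate controls were DMSO wells with enzyme for no effect and wells lacking enzyme for full effect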
Target sequence (Q9GZU7 76-261 limits assumed): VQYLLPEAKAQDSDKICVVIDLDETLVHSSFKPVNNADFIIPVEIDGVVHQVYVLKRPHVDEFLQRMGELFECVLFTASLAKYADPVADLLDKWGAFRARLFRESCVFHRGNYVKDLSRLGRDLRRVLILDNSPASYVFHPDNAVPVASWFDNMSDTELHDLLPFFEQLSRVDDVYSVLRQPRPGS
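Test system: SCP-1 catalytic domain; Buffer or medium: Acidic Tris acetate buffer with magnesium and detergent; Also added: Phosphorylated 17-residue peptide substrate; Compound: single 20 µM dose, 1% DMSO; Schedule: enzyme reaction 45 min at room temperature, colour 5 min, stabilisation 30 min; Signal: Phosphate-binding colour reagent, absorbance read at 630 nm.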
LMPTP block – blocks human LMPTP phosphatase. recombinant LMPTP-A, OMFP fluorogenic substrate, fluorescence intensity. inhibition, % at 20 µM. 360,000 compounds, 0.22% hits. AID 651560;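 active = compounds that cut the enzyme signal by at least half of the control window in the single-dose screen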;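 note: plate controls were DMSO wells with enzyme plus substrate for no effect and substrate without enzyme for full effect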
Target sequence (P24666 whole entry, looked up): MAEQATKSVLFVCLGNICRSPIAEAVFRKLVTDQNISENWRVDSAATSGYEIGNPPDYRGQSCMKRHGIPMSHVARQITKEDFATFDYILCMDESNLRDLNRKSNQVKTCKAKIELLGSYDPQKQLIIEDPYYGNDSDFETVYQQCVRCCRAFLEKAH
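Test system: LMPTP-A, protein tyrosine phosphatase of low molecular weight; Input: 0.625 nM enzyme; Incubation: 50 min dark incubation at room temperature; Signal: endpoint fluorescence intensity from OMFP dephosphorylation; Read-out basis: % inhibition versus control wells.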
* marks the source's active call; other numbers are inactive results; . = no result shown; + = active, no number.

SMILES	GRK2 aptamer HTS	SUMO1-SIM PPI	DNMT1 inh	STEP block	Scp1 inh	LMPTP block
CCCNC(=O)C1(C)CCCN(Cc2ccc(C)cc2)C1 (stereo unspecified)	.	-1	5	-2	.	0
CCOC(=O)C1=C(COc2ccccc2)NC(=O)NC1c1ccc(Br)cc1 (stereo unspecified)	0	47*	4	-1	39	2
CCCCCC(=O)Nc1cc(S(=O)(=O)O)cc2cc(S(=O)(=O)O)cc(O)c12	.	119*	-19	99*	102*	96*
COc1ccc(Cl)cc1C(=O)n1nc(C)cc1C	0	-3	-1	-1	0	1
CN1C(=O)S/C(=C/c2ccc(OCc3cccc(C(=O)O)c3)cc2)C1=O	0	-14	1	2	52*	4
CCn1cc(/C=C(\NC(=O)c2ccccc2OC)C(=O)NCCN2CCOCC2)c2ccccc21	.	-1	0	-4	.	1
CN(C)c1nc(N)nc(/C(C#N)=C/C2CC3C=CC2C3)n1 (stereo unspecified)	0	4	-7	0	-3	67*
Oc1ccccc1/C=N/Nc1cc(N2CCCC2)nc(N2CCCC2)n1	0	33	58*	8	-30	8
COc1cccc(-c2nnc3sc(-c4ccccc4)nn23)c1	2	-18	-3	1	-11	0
CCOc1cc(/C=C2\SC(=NC)N(C)C2=O)cc(Cl)c1OC(C)=O	3	-24	-2	0	5	-2
O=C(CCN1C(=O)CC1c1ccco1)N1CCOCC1 (stereo unspecified)	.	4	-1	-1	.	-1
CC1(c2nnnn2-c2ccc3c(c2)OCCO3)CCC(=O)N1CCOc1ccccc1 (stereo unspecified)	.	1	.	.	.	0
O=c1nc2s/c(=C\c3ccco3)c(=O)n2nc1Cc1ccc(F)cc1	18	1	3	-1	77*	0
Cc1c(F)cccc1NC(=O)CCC(=O)O	2	-1	3	-1	-2	0
O=C(O)c1cccc(-n2cccc2C=C2C(=O)c3ccccc3C2=O)c1	10	4	49	9	31	3
CC1(C(=O)O)CCN1C(=O)c1cccc(C(F)(F)F)c1 (stereo unspecified)	.	16	-1	1	.	-1
COc1ccc(S(=O)(=O)N2CCC(C(=O)N[C@H](C(=O)NCc3ccccc3)C(C)C)CC2)cc1	.	-2	0	-2	.	-1
O=C1CSC(c2cn(-c3ccccc3)nc2-c2cc3ccccc3oc2=O)N1Cc1ccccc1 (stereo unspecified)	0	55*	-7	6	-18	3
CCN(CC)C(=O)[C@H]1C[C@H](CC(=O)NC(C)(C)C)C(=O)N2CCc3c([nH]c4cc(CCC(=O)N(C)C)ccc34)[C@]12C	50*	2	2	0	9	-3
COCCN(C(=O)COC(=O)c1cc2c(s1)CCC2)c1c(N)n(Cc2ccccc2)c(=O)[nH]c1=O	98*	112*	101*	96*	88*	72*
Cc1cnc(CN(C)C(=O)C2CCC(=O)N(CCc3ccc(Cl)cc3)C2)[nH]1 (stereo unspecified)	.	40*	5	-3	.	-3
COc1ccc(-c2noc(-c3ccc(Br)o3)n2)cc1OC	0	4	-3	-2	5	4
COC(=O)C1=C(C)N(Cc2ccccc2)C(=NCCc2cccnc2)N[C@H]1c1ccc(Br)cc1	0	-10	13	-1	57*	3
COc1ccc(NC(=O)C2c3ccccc3OCC(=O)N2Cc2ccco2)cc1 (stereo unspecified)	.	1	.	.	.	-1
c1ccc(-c2nc(NCCCN3CCOCC3)c3ccccc3n2)cc1	1	3	-4	-1	0	51*
SMILES	GRK2 aptamer HTS	SUMO1-SIM PPI	DNMT1 inh	STEP block	Scp1 inh	LMPTP block
CCOc1ccccc1NC(=O)Nc1ccc2c(c1)OCO2	3	5	1	-2	-9	1
O=C1C(=C(I)I)c2ccccc2-c2ccccc21	.	36*	115*	11	44	37
CN1CCN(C(=O)c2ccc3c(=O)n(CCc4ccccc4)c(=S)[nH]c3c2)CC1	0	41*	1	0	-3	-7
Cn1c(SCC(=O)NC2CCCCC2)nnc1-c1cccc(N)c1	1	41*	-1	3	-5	-1
COc1cccc(CCC(=O)N2CCC(n3nccc3NC(=O)CC(C)C)CC2)c1	3	102*	-4	-2	-5	1
COc1ccc(/C=N/NC(=O)c2cc(O)c(O)c(O)c2)cc1Cn1cc([N+](=O)[O-])cn1	.	8	22	5	83*	62*
CCC(C)NC(=O)CSc1nc2cc3c(cc2c(=O)n1Cc1ccco1)OCO3 (stereo unspecified)	.	42*	14	-1	-5	-1
O=c1[nH][nH]c2c1[C@H](c1ccc(F)cc1)O[C@H](CCc1ccccc1)C2	.	6	.	.	.	-2
CCCCOC(=O)c1ccc(NC(=S)N2CCN(c3ncc4c(=O)c(C(=O)O)cn(CC)c4n3)CC2)cc1	0	6	-7	8	-5	40
CCCCOCCCNC(=O)C[C@@H]1C[C@@]2(C(=O)OCC)CCC=C2N(Cc2ccc(Cl)cc2Cl)C1=O	.	2	.	.	.	2
Cc1cccc(C)c1OCC(=O)N/N=C/c1ccncc1	42*	-5	0	-3	6	-2
O=C(NCc1ccco1)c1cccc2c1C(=O)c1ccc(/C=C/c3ccccc3)cc1S2(=O)=O	13	-10	13	-2	75*	5
CC(C)S(=O)(=O)c1csc(C(=O)Nc2ccc(F)cc2)c1N	1	3	1	-2	92*	-2
CN(C)c1ccc(C=c2c3ccccc3n3c2cc(-c2ccccc2)[n+]3C)cc1	.	-61	29	11	10	89*
Cc1ccc(S(=O)(=O)N2[C@H](CC(=O)Oc3ccccc3)OC[C@@H]2C(C)C)cc1	.	-1	.	.	.	2
Cc1nnc(NC(=O)c2ccc(Br)cc2)s1	1	3	5	1	-3	0
CCNc1nc(-c2cc(C)n(Cc3ccco3)c2C)cs1	0	-1	-27	0	-4	3
O=[N+]([O-])c1cc(CN2CCCC2)c2cccnc2c1O	0	1	-9	9	35	74*
O=C(Nc1cccs1)Nc1nnc([C@@H]2C[C@H](O)[C@@H](CO)O2)s1	.	29	1	0	.	-2
O=c1[nH]c(Nc2ccccc2Cl)cc2ccccc12	10	28	85*	10	-6	9
